This note sets out measurements from ChEMBL document CHEMBL4765301, “Discovery of novel TNNI3K inhibitor suppresses pyroptosis and apoptosis in murine myocardial infarction injury” (Eur J Med Chem, 2020).

Usually pIC50 stands for the negative decadic logarithm of the IC50, by convention in mol/L. Low readings indicate a high IC50, high ones a low IC50.

The structures appear in SMILES notation. pIC50: −log10 of the molar value.

Experiment [1] has as its target T1, Serine/threonine-protein kinase TNNI3K (Homo sapiens) (UniProt Q59H18).
T1 sequence (whole entry): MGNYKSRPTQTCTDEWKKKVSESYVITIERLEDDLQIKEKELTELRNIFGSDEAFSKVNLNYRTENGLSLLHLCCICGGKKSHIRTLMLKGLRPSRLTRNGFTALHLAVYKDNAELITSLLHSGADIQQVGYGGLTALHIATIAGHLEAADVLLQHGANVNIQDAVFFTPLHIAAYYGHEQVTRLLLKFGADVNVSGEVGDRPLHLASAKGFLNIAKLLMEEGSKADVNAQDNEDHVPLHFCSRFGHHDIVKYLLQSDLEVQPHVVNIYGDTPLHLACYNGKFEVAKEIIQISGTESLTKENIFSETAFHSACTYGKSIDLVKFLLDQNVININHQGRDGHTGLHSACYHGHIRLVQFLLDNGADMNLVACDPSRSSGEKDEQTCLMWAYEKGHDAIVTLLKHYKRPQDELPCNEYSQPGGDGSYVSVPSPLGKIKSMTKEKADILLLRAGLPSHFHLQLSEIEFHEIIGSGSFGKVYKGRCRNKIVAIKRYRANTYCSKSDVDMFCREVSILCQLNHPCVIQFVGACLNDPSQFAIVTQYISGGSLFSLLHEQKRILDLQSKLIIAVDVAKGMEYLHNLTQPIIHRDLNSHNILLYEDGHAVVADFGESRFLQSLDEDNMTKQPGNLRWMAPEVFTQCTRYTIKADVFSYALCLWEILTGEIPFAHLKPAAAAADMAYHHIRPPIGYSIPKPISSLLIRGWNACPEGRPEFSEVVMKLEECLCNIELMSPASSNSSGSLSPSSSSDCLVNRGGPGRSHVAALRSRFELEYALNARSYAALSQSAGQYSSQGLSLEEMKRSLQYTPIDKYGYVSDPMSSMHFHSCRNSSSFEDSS
Put plainly: Inhibition of TNNI3K (unknown origin) assessed as residual activity at 1 uM using biotinylated CTnI as substrate by HTRF analysis relative to control. The method, boiled down: (§1)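 TNNI3K was assayed by HTRF using a GST-tagged TNNI3K kinase domain and a biotinylated cardiac troponin I substrate peptide, followed by the two HTRF detection reagents. Compounds were screened at 1.0 µM, then IC50s were determined.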
On the technique in general: TR-FRET usually uses a lanthanide donor and a delayed reading to cut background.

The target of experiment [2] is Epidermal growth factor receptor (Homo sapiens) (UniProt P00533). Kind of experiment: Inhibition of recombinant human EGFR (696 to end residues) assessed as residual activity at 1 uM using poly(Glu, Tyr) 4:1 as substrate incubated for 40 mins by [gamma-33P]-ATP scintillation counting based radiometry assay relative to control.
Experiment [3] deals with Receptor tyrosine-protein kinase erbB-2 (Homo sapiens) (UniProt P04626). Kind of experiment: Inhibition of recombinant human HER2 (676 to end residues) assessed as residual activity at 1 uM using poly(Glu, Tyr) 4:1 as substrate incubated for 40 mins by [gamma-33P]-ATP scintillation counting based radiometry assay relative to control.
The target in experiment [4] is Vascular endothelial growth factor receptor 1 (Homo sapiens) (UniProt P17948). Kind of experiment: Inhibition of recombinant human FLT1 (783 to end residues) assessed as residual activity at 1 uM using KKKSPGEYVNIEFG as substrate incubated for 40 mins by [gamma-33P]-ATP scintillation counting based radiometry assay relative to control.
For experiment [5], the target named is Vascular endothelial growth factor receptor 2 (Homo sapiens) (UniProt P35968). Put plainly: Inhibition of recombinant human KDR (790 to end residues) assessed as residual activity at 1 uM using myelin basic protein as substrate incubated for 40 mins by [gamma-33P]-ATP scintillation counting based radiometry assay relative to control.
Experiment [6] addresses T2, Serine/threonine-protein kinase TNNI3K (Homo sapiens, UniProt Q59H18).
T2 sequence (Q59H18 whole entry): T1 sequence (whole entry)
Kind of experiment: Inhibition of TNNI3K (unknown origin) using biotinylated CTnI as substrate by HTRF analysis. In outline: as §1

Experiment [7] relates to H9c2. Kind of experiment: Cytoprotective activity against OGD-induced cell death in rat H9c2 cells assessed as cell viability at 1 uM incubated for 24 hrs by MTT assay (reference value: 42.08 to 49.11 %). Type of experiment: functional. The settings on record: read-out: Activity.
The subject of experiment [8] is H9c2. Put plainly: Cytoprotective activity against OGD-induced cell death in rat H9c2 cells assessed as cell viability at 10 uM incubated for 24 hrs by MTT assay (reference value: 42.08 to 49.11 %). Type of experiment: functional. Particulars: read-out: Activity. In general terms: Tetrazolium dyes change colour on reduction, which living cells bring about.

Receptor tyrosine-protein kinase erbB-2 (Homo sapiens), sequence (P04626 whole entry): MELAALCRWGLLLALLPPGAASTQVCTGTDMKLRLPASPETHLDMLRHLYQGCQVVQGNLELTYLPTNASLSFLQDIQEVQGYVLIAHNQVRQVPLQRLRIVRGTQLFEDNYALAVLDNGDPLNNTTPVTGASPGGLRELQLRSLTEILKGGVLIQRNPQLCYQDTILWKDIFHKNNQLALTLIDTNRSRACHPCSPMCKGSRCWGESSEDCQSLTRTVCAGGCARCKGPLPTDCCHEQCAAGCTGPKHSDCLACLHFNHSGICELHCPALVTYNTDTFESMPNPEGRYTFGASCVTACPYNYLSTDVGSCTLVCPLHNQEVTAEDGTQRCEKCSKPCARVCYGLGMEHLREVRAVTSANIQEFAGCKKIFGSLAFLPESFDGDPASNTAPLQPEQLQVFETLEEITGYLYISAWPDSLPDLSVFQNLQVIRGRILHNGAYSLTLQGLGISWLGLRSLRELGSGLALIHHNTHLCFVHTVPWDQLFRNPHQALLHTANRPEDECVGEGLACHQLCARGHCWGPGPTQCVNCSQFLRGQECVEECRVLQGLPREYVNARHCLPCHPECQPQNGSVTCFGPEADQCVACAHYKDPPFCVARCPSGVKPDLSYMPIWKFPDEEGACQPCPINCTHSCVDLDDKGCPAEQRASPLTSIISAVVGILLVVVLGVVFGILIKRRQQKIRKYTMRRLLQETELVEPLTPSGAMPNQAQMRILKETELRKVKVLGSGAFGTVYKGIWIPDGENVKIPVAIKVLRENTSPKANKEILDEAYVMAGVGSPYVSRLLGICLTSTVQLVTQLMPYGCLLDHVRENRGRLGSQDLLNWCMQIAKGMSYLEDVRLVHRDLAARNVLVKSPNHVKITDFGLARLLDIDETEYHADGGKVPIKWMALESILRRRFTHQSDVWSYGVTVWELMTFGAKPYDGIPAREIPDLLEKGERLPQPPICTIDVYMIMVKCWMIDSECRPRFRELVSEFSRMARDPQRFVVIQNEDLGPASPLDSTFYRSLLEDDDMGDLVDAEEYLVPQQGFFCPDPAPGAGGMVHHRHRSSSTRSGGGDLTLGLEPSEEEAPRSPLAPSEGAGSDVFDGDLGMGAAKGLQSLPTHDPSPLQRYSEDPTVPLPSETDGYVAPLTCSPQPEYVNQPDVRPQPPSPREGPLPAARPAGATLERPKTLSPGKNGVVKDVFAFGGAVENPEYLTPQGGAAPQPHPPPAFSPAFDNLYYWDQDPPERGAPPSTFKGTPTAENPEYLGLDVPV
Epidermal growth factor receptor (Homo sapiens), sequence (P00533 whole entry): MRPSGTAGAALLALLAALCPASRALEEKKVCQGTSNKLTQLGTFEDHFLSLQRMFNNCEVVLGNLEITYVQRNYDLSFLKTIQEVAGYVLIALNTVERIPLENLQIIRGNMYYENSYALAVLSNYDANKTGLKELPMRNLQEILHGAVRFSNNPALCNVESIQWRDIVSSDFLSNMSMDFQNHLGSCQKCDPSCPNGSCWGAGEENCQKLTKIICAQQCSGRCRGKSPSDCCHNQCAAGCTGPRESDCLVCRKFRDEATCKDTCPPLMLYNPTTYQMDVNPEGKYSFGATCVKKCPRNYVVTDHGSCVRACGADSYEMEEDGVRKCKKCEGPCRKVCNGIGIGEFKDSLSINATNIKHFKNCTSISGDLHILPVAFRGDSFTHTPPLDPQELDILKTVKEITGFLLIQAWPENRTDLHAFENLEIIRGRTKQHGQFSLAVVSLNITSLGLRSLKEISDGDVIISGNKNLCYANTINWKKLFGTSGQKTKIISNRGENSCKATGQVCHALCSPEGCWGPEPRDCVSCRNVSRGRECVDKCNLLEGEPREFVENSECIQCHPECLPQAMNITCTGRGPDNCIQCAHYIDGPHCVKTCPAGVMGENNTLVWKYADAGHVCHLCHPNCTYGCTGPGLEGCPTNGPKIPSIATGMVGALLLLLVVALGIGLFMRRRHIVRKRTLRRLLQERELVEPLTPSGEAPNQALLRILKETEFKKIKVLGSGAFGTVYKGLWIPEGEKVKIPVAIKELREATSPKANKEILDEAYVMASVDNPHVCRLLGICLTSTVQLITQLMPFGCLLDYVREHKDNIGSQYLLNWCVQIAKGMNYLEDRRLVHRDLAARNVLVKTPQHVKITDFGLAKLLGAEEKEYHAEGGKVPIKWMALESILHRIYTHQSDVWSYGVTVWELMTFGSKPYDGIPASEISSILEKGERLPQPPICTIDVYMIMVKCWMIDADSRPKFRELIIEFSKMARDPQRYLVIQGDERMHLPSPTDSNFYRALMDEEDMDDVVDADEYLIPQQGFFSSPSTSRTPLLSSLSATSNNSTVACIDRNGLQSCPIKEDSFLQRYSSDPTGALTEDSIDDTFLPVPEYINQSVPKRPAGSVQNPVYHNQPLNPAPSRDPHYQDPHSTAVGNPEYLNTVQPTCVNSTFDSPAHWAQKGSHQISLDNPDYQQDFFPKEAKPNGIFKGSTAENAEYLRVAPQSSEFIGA
Vascular endothelial growth factor receptor 1 (Homo sapiens), sequence (P17948 whole entry): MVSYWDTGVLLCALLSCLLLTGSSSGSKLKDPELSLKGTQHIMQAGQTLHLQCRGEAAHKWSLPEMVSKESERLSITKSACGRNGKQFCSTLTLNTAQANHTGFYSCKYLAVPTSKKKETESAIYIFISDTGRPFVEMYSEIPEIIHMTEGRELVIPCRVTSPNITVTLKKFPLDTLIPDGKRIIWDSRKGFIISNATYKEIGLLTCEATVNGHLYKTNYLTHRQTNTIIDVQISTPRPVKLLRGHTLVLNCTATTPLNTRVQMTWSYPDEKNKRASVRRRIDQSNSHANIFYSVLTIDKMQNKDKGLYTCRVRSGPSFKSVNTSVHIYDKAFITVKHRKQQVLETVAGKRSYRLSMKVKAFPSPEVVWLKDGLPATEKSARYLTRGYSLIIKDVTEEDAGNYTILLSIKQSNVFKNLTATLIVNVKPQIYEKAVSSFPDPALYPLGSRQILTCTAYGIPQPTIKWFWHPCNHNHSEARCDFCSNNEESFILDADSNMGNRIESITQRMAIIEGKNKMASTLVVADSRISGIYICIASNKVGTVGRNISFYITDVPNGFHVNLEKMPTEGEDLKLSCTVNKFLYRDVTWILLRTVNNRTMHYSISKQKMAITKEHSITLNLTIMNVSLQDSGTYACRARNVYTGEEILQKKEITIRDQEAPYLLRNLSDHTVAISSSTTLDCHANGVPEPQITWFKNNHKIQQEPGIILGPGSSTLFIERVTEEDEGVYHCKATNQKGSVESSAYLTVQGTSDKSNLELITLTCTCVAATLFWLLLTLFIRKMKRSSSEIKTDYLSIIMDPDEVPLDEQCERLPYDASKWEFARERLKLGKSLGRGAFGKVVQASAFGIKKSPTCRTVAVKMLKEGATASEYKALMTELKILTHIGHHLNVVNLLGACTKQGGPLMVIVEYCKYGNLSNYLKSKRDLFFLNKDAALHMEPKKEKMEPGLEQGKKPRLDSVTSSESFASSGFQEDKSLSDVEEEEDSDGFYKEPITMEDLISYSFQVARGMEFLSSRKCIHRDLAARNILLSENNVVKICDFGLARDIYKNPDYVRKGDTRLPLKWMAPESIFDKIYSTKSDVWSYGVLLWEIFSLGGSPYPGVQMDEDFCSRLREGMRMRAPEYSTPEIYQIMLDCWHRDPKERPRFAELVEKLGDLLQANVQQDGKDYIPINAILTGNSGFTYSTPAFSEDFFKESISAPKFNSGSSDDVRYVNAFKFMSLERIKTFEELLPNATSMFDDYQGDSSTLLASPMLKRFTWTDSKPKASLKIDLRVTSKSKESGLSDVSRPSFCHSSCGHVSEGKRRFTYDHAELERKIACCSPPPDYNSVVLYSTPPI

On to `CN(C)c1ccc(Nc2ncnc3sc4c(c23)CCN(C(=O)c2ccccn2)C4)cc1NC(=O)c1cccs1`, for which the Activity in experiment [1] stood at 40%; in experiment [2], 99%; in experiment [3] it was 99%; in experiment [4], 87%; in experiment [5] it was 73%.

`CN(C)c1ccc(Nc2ncnc3sc4c(c23)CCNC4)cc1NC(=O)c1ccco1`: the Activity in experiment [1] stood at 35%; in experiment [2], 100%; in experiment [3] it was 91%; in experiment [4] it was 96%; in experiment [5] it was 92%. The pIC50 in experiment [6] was 6.14. Also, the viability at 1 µM in the experiment on H9c2 [7] was 54.1%. Besides, the viability at 10 µM with H9c2 [8] amounted to 71%.

For the molecule `CN(C)c1ccc(Nc2ncnc3sc4c(c23)CCNC4)cc1NC(=O)c1cccc2ccccc12`, the Activity turned out to be 71% in experiment [1]; 110% in experiment [2]; 90% in experiment [3]; 105% in experiment [4]; 88% in experiment [5].

With `CCC(=O)Nc1cc(Nc2ncnc3sc4c(c23)CCN(Cc2ccccc2)C4)ccc1N(C)C`, the Activity in experiment [1] came to 48%; in experiment [2], 91%; in experiment [3] it was 94%; in experiment [4] it was 106%; in experiment [5], 85%.

As for `CCC(=O)Nc1cc(Nc2ncnc3sc4c(c23)CCNC4)ccc1N(C)C`, the Activity was determined as 46% in experiment [1]; 97% in experiment [2]; 102% in experiment [3]; 107% in experiment [4]; 92% in experiment [5].

For `CN1CCc2c(sc3ncnc(Nc4ccc(N(C)C)c(NC(=O)c5cccs5)c4)c23)C1`, the Activity in experiment [1] was found to be 40%; in experiment [2] it was 104%; in experiment [3] it was 103%; in experiment [4] it was 108%; in experiment [5], 89%.

For the molecule `CN1CCc2c(sc3ncnc(Nc4ccc(N(C)C)c(NC(=O)c5cccc6ccccc56)c4)c23)C1`, the Activity in experiment [1] amounted to 77%; in experiment [2] it was 98%; in experiment [3], 96%; in experiment [4], 101%; in experiment [5], 87%.

For `CN(C)c1ccc(Nc2ncnc3sc4c(c23)CCN(C(=O)c2ccncc2)C4)cc1NC(=O)c1cccs1`, the Activity in experiment [1] was found to be 36%; in experiment [2] it was 85%; in experiment [3] it was 110%; in experiment [4] it was 85%; in experiment [5], 82%.

`Cc1ccc(C(=O)Nc2cc(Nc3ncnc4sc5c(c34)CCN(C)C5)ccc2N(C)C)cc1`: the Activity was found to be 71% in experiment [1]; 108% in experiment [2]; 92% in experiment [3]; 97% in experiment [4]; 83% in experiment [5].

With `Cc1ccc(C(=O)Nc2cc(Nc3ncnc4sc5c(c34)CCNC5)ccc2N(C)C)cc1`, the Activity in experiment [1] was determined as 78%; in experiment [2], 108%; in experiment [3], 92%; in experiment [4], 96%; in experiment [5], 95%.

As to `CCC(=O)Nc1cc(Nc2ncnc3sc4c(c23)CCN(C)C4)ccc1N(C)C`, the Activity came out at 49% in experiment [1]; 99% in experiment [2]; 109% in experiment [3]; 95% in experiment [4]; 82% in experiment [5].

As to `CCC(=O)Nc1cc(Nc2ncnc3sc4c(c23)CCN(c2ncccn2)C4)ccc1N(C)C`, the Activity in experiment [1] is 59%; in experiment [2], 102%; in experiment [3], 99%; in experiment [4], 106%; in experiment [5], 80%.

On to `CN(C)c1ccc(Nc2ncnc3sc4c(c23)CCNC4)cc1NC(=O)c1cccnc1`, for which the Activity was found to be 45% in experiment [1]; 108% in experiment [2]; 107% in experiment [3]; 104% in experiment [4]; 90% in experiment [5].

`CN(C)c1ccc(Nc2ncnc3sc4c(c23)CCN(C(=O)c2cccnc2)C4)cc1NC(=O)c1cccs1`: the Activity in experiment [1] was 45%; in experiment [2] it was 94%; in experiment [3] it was 93%; in experiment [4] it was 81%; in experiment [5], 69%.

Take `CN(C)c1ccc(Nc2ncnc3sc4c(c23)CCN(C(=O)c2ncccn2)C4)cc1NC(=O)c1cccs1`: the Activity in experiment [1] turned out to be 49%; in experiment [2] it was 92%; in experiment [3], 112%; in experiment [4], 104%; in experiment [5], 86%.

As to `CN(C)c1ccc(Nc2ncnc3sc4c(c23)CCN(C(=O)c2cnccn2)C4)cc1NC(=O)c1cccs1`, the Activity in experiment [1] amounted to 44%; in experiment [2] it was 80%; in experiment [3] it was 113%; in experiment [4] it was 98%; in experiment [5], 80%.

For the molecule `CN(C)c1ccc(Nc2ncnc3sc4c(c23)CCN(C(=O)c2cnccn2)C4)cc1NC(=O)c1ccco1`, the Activity in experiment [1] worked out at 43%; in experiment [2] it was 89%; in experiment [3], 96%; in experiment [4] it was 98%; in experiment [5], 90%.

Consider `CN(C)c1ccc(Nc2ncnc3sc4c(c23)CCN(C(=O)c2ncccn2)C4)cc1NC(=O)c1ccco1`, for which the Activity in experiment [1] was found to be 54%; in experiment [2], 82%; in experiment [3], 98%; in experiment [4], 101%; in experiment [5], 81%.

With `CN1CCc2c(sc3ncnc(Nc4ccc(N(C)C)c(NC(=O)c5ccncc5)c4)c23)C1`, the Activity in experiment [1] came to 46%; in experiment [2] it was 105%; in experiment [3], 97%; in experiment [4], 105%; in experiment [5] it was 84%.

As for `CCC(=O)Nc1cc(Nc2ncnc3sc4c(c23)CCN(C(=O)c2ccc(C(F)(F)F)cc2)C4)ccc1N(C)C`, the Activity came to 41% in experiment [1]; 107% in experiment [2]; 103% in experiment [3]; 109% in experiment [4]; 95% in experiment [5].

As to `CN1CCc2c(sc3ncnc(Nc4ccc(N(C)C)c(NC(=O)c5ccccn5)c4)c23)C1`, the Activity came to 55% in experiment [1]; 100% in experiment [2]; 103% in experiment [3]; 94% in experiment [4]; 89% in experiment [5].

`CN(C)c1ccc(Nc2ncnc3sc4c(c23)CCNC4)cc1NC(=O)c1ccccn1`: the Activity was determined as 42% in experiment [1]; 103% in experiment [2]; 98% in experiment [3]; 96% in experiment [4]; 95% in experiment [5].

Take `CCC(=O)Nc1cc(Nc2ncnc3sc4c(c23)CCN(CC)C4)ccc1N(C)C`: the Activity in experiment [1] is 53%; in experiment [2], 93%; in experiment [3], 90%; in experiment [4], 109%; in experiment [5], 80%.

As to `CN(C)c1ccc(Nc2ncnc3sc4c(c23)CCN(C(=O)c2cccnc2)C4)cc1NC(=O)c1ccco1`, the Activity came to 41% in experiment [1]; 110% in experiment [2]; 101% in experiment [3]; 89% in experiment [4]; 93% in experiment [5].

Regarding `CN1CCc2c(sc3ncnc(Nc4ccc(N(C)C)c(NC(=O)c5cccnc5)c4)c23)C1`, the Activity in experiment [1] turned out to be 47%; in experiment [2] it was 105%; in experiment [3], 93%; in experiment [4], 103%; in experiment [5], 94%.
